From ChEMBL document CHEMBL3877272, “Synthesis and anti-mitotic activity of 6,7-dihydro-4H-isothiazolo[4,5-b]pyridin-5-ones: In vivo and cell-based studies” (Eur J Med Chem, 2017)
Calls of active or inactive are those of the source.

How the values were obtained:
Paracentrotus lividus [1] = test: Antimitotic activity in sea urchin free-swimming blastulae assessed as microtubule destabilization by measuring embryo spinning exposed 8 to 10 hrs after fertilization measured after 15 mins to 20 hrs; format: functional, Blastula
Outline: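 Free-swimming P. lividus blastulae just after hatching (8–10 h post-fertilization) from same culture, exposed in seawater to 2-fold decreasing concentrations (DMSO stock diluted in EtOH). Settling to well bottom with rapid spinning around animal-vegetal axis scored by light microscopy over 15 min–20 h. Effective threshold concentration; duplicate measurements.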

Paracentrotus lividus [2] = test: Antimitotic activity in sea urchin embryo assessed as cleavage alteration exposed 8 to 15 mins after fertilization 45 to 55 mins before first mitotic cycle completion measured at 2.5 to 5.5 hrs post dose; format: functional
Outline: (§1)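 Paracentrotus lividus eggs, fertilized in filtered seawater, cultured as monolayer (up to 2000 embryos/mL) at room temperature. Exposed 8–15 min post-fertilization to 2-fold decreasing concentrations (DMSO stock diluted in EtOH; final DMSO ≤0.05%, EtOH ≤1%). Cleavage alteration scored at 8-cell, arrest at early blastula stage (2.5–5.5 h). Effective threshold concentration reported; duplicate measurements.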

Paracentrotus lividus [3] = test: Antimitotic activity in sea urchin embryo assessed as cleavage arrest exposed 8 to 15 mins after fertilization 45 to 55 mins before first mitotic cycle completion measured at 2.5 to 5.5 hrs post dose; format: functional; outline: as §1
Paracentrotus lividus [4] = test: Antimitotic activity in early pluteus stage of sea urchin embryo assessed as growth inhibition of skeletal spicules at 1 uM; format: functional, tissue-based; conditions: Spicule
Outline: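 P. lividus embryos (gametes by intracoelomic 0.5 M KCl, fertilized in filtered seawater, room temperature, paddle agitation 60 rpm); compound from 10 mM DMSO stock diluted 10-fold in 96% EtOH; growth of skeletal spicules scored by light microscopy at early pluteus stage.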

[5] = Solubility in DMSO; format: physicochemical
Paracentrotus lividus [6] = test: In vivo microtubule destabilizing activity in sea urchin embryo assessed as tuberculate egg formation exposed 8 to 15 mins after fertilization 45 to 55 mins before first mitotic cycle completion measured at 2.5 to 5.5 hrs post dose; format: functional
Outline: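 Paracentrotus lividus eggs from KCl-induced spawning, fertilized and cultured in filtered seawater at room temperature, up to 2000 embryos/mL. Compounds came from 10 mM DMSO stocks diluted 10-fold in 96% EtOH; tolerated solvent limits were 0.05% DMSO and 1% EtOH. Eggs were exposed to 2-fold decreasing concentrations and scored by light microscopy. The result is the effective threshold concentration, measured in duplicate.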

[7] = Solubility in seawater assessed as micro-crystal formation at 4 uM by light microscopy; format: physicochemical
Outline: (§2)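 Compound from 10 mM DMSO stock diluted 10-fold in 96% EtOH, added to seawater with sea urchin embryos; microcrystal formation checked by light microscopy.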

[8] = Antiproliferative activity against human NCI60 cells at 10 uM after 48 hrs by SRB assay relative to control; format: functional; conditions: NCI60, 48 h, read-out: GI
[9] = Antiproliferative activity against human MDA-MB-468 cells measured after 48 hrs by SRB assay; format: functional, cell-based; conditions: MDA-MB-468, 48 h
[10] = Antiproliferative activity against human MDA-MB-435 cells measured after 48 hrs by SRB assay; format: functional, cell-based; conditions: MDA-MB-435, 48 h
[11] = Antiproliferative activity against human MDA-MB-DYT2 cells measured after 96 hrs by Celltiter-Glo assay; format: functional, cell-based
Outline: (§3)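 Cells plated 24 h, then treated 96 h with 0.1% DMSO or concentrations […]; growth by CellTiter-Glo luminescence, normalized to DMSO control; IC50 from dose–response curves by logistic nonlinear regression; mean of three independent experiments.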

[12] = Antiproliferative activity against human NCI/ADR-RES cells measured after 3 to 4 days by Celltiter-Glo luminescent cell viability assay; format: functional
[13] = Antiproliferative activity against human TOV112D cells measured after 96 hrs by Celltiter-Glo assay; format: functional, cell-based; outline: as §3
[14] = Antiproliferative activity against human NCI-H1975 cells measured after 96 hrs by Celltiter-Glo assay; format: functional, cell-based; conditions: NCI-H1975, 96 h; outline: as §3
[15] = Antiproliferative activity against human OVCAR8 cells measured after 3 to 4 days by Celltiter-Glo luminescent cell viability assay; format: functional; conditions: OVCAR-8
[16] = Solubility in seawater assessed as micro-crystal formation at 2 uM by light microscopy; format: physicochemical; outline: as §2
[17] = Antiproliferative activity against human MDA-MB-435 cells measured after 96 hrs by Celltiter-Glo assay; format: functional, cell-based; conditions: MDA-MB-435, 96 h; outline: as §3
[18] = Antiproliferative activity against human NCI60 cells measured after 48 hrs by SRB assay; format: functional; conditions: NCI60, 48 h
[19] = Antiproliferative activity against human MDA-MB-468 cells measured after 96 hrs by Celltiter-Glo assay; format: functional, cell-based; conditions: MDA-MB-468, 96 h; outline: as §3
[20] = Antiproliferative activity against human Caov3 cells measured after 96 hrs by Celltiter-Glo assay; format: functional, cell-based; conditions: Caov-3, 96 h; outline: as §3
[21] = Antiproliferative activity against human MDA-MB-231 cells measured after 96 hrs by Celltiter-Glo assay; format: functional, cell-based; conditions: MDA-MB-231, 96 h; outline: as §3
[22] = Solubility in seawater assessed as micro-crystal formation at 1 uM by light microscopy; format: physicochemical; outline: as §2
[23] = Antiproliferative activity against human A2780cis cells measured after 3 days by Celltiter-Glo assay; format: functional, cell-based; conditions: A2780cisR, 72 h
Outline: (§4)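 Cells in ATCC-recommended medium, STR-authenticated, mycoplasma-tested; 3-day exposure to varying concentrations; viability by CellTiter-Glo luminescence normalized to DMSO control; IC50 from logistic nonlinear regression; mean of three independent experiments.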

NCI-H1975 = test: Induction of microtubule disintegration in human NCI-H1975 cells at 1 uM measured upto 24 hrs by Hoechst staining-based laser scanning microscopic method; format: cell-based
Outline: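 NCI-H1975 cells, 0.1% DMSO or 1 µM compound for 6, 16 and 24 h; paraformaldehyde-fixed, Triton-permeabilized, BSA-blocked, anti-β-tubulin (1:1000, overnight 4 °C) with Alexa Fluor 647 secondary, Hoechst nuclear counterstain; laser scanning confocal imaging.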

[24] = Cell cycle arrest in human MDA-MB-468 cells assessed mitotic index by measuring level of phospho-histone H3 positive cells at 1 uM measured after 24 hrs by DNA dye based flow cytometry (reference value: 2.18); format: functional
[25] = Cell cycle arrest in human NCI-H1975 cells assessed as reduction in G1 phase at 1 uM measured after 24 hrs by DNA dye based flow cytometry; format: functional
Outline: (§5)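 Cells exposed to 1 µM compound or 0.1% DMSO for 24 h; stained with bivariate cell cycle kit (DNA dye); Sub-G1, G1, S and G2/M fractions by flow cytometry as mean percentage with standard error; two independent experiments in duplicate.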

[26] = Antiproliferative activity against human A2780/ADR cells measured after 3 days by Celltiter-Glo assay; format: functional, cell-based; conditions: 72 h; outline: as §4
[27] = Antiproliferative activity against human A2780 cells measured after 3 days by Celltiter-Glo assay; format: functional, cell-based; conditions: A2780, 72 h; outline: as §4
[28] = Antiproliferative activity against human MOR cells measured after 3 days by Celltiter-Glo assay; format: functional, cell-based; conditions: 72 h; outline: as §4
[29] = Cell cycle arrest in human NCI-H1975 cells assessed as accumulation in G2/M phase at 1 uM measured after 24 hrs by DNA dye based flow cytometry (reference value: 20%); format: functional; outline: as §5
[30] = Cell cycle arrest in human NCI-H1975 cells assessed as accumulation in sub-G1 phase at 1 uM measured after 24 hrs by DNA dye based flow cytometry; format: functional; outline: as §5
[31] = Cell cycle arrest in human NCI-H1975 cells assessed as reduction in S phase at 1 uM measured after 24 hrs by DNA dye based flow cytometry; format: functional; outline: as §5
[32] = Cell cycle arrest in human MDA-MB-468 cells assessed as reduction in G1 phase at 1 uM measured after 24 hrs by DNA dye based flow cytometry; format: functional; outline: as §5
[33] = Cell cycle arrest in human NCI-H1975 cells assessed mitotic index by measuring level of phospho-histone H3 positive cells at 1 uM measured after 24 hrs by DNA dye based flow cytometry (reference value: 1.9); format: functional
[34] = Cell cycle arrest in human MDA-MB-468 cells assessed as accumulation in sub-G1 phase at 1 uM measured after 24 hrs by DNA dye based flow cytometry; format: functional; outline: as §5
[35] = Cell cycle arrest in human MDA-MB-468 cells assessed as reduction in S phase at 1 uM measured after 24 hrs by DNA dye based flow cytometry; format: functional; outline: as §5
[36] = Antiproliferative activity against human MOR/CPR cells measured after 3 days by Celltiter-Glo assay; format: functional, cell-based; conditions: 72 h; outline: as §4
[37] = Antiproliferative activity against human adriamycin-resistant MOR cells measured after 3 days by Celltiter-Glo assay; format: functional, cell-based; conditions: 72 h; outline: as §4

COc1cc(C2CC(=O)Nc3c(-c4ccc(F)cc4)nsc32)c(OC)c2c1OCO2 (centres undefined)
EC (Paracentrotus lividus [1]): >4 µM | EC (Paracentrotus lividus [2]): >4 µM | EC (Paracentrotus lividus [3]): >4 µM | Activity (Paracentrotus lividus [4]): Active

COc1ccc(-c2nsc3c2NC(=O)CC3c2cc(OC)c3c(c2)OCO3)cc1 (centres undefined)
EC (Paracentrotus lividus [1]): >4 µM | EC (Paracentrotus lividus [2]): >4 µM | EC (Paracentrotus lividus [3]): >4 µM | solubility [5]: Soluble

O=C1CC(c2ccc(F)cc2)c2snc(-c3cccc(F)c3)c2N1 (centres undefined)
Activity (Paracentrotus lividus [6]): Active | EC (Paracentrotus lividus [1]): >4 µM | EC (Paracentrotus lividus [2]): 1 µM | EC (Paracentrotus lividus [3]): 4 µM

COc1cc(C2CC(=O)Nc3c(-c4ccc(Cl)cc4)nsc32)cc2c1OCO2 (centres undefined)
EC (Paracentrotus lividus [1]): >4 µM | EC (Paracentrotus lividus [2]): 2 µM | EC (Paracentrotus lividus [3]): >4 µM | solubility [7]: Insoluble | inhibition of growth at 10 µM [8]: 17.8%

COc1ccc(-c2nsc3c2NC(=O)CC3c2cc3c(c(OC)c2OC)OCO3)cc1 (centres undefined)
Activity (Paracentrotus lividus [6]): Active | EC (Paracentrotus lividus [1]): >5 µM | EC (Paracentrotus lividus [2]): 0.2 µM | EC (Paracentrotus lividus [3]): 2 µM | inhibition of growth at 10 µM [8]: 26.9%

COc1cc(C2CC(=O)Nc3c(-c4ccc(F)cc4)nsc32)cc2c1OCO2 (centres undefined)
EC (Paracentrotus lividus [1]): >4 µM | EC (Paracentrotus lividus [2]): >4 µM | EC (Paracentrotus lividus [3]): >4 µM | Activity (Paracentrotus lividus [4]): Active | inhibition of growth at 10 µM [8]: 10.1%

COc1ccc(-c2nsc3c2NC(=O)CC3c2cccc(OC)c2)cc1 (centres undefined)
IC50 [9]: 0.395 µM | EC (Paracentrotus lividus [1]): 0.1 µM | IC50 [10]: 0.282 µM | IC50 [11]: 1.91 µM | EC (Paracentrotus lividus [2]): 0.01 µM | GI50 [12]: 0.42 µM | IC50 [13]: 0.808 µM | EC (Paracentrotus lividus [3]): 0.05 µM | IC50 [14]: 1.98 µM | GI50 [15]: 3.22 µM | solubility [16]: Insoluble | IC50 [17]: 0.591 µM | GI50 [18]: 1.55 µM | IC50 [19]: 0.662 µM | IC50 [20]: 1.48 µM | IC50 [21]: 1.39 µM

COc1ccc(-c2nsc3c2NC(=O)CC3c2ccc3c(c2)OCO3)cc1 (centres undefined)
EC (Paracentrotus lividus [1]): 0.2 µM | EC (Paracentrotus lividus [2]): 0.01 µM | GI50 [12]: 0.524 µM | solubility [22]: Insoluble | EC (Paracentrotus lividus [3]): 0.1 µM | GI50 [15]: 3.04 µM | GI50 [18]: 1.55 µM

O=C1CC(c2ccc(Cl)cc2)c2snc(-c3cccc(F)c3)c2N1 (centres undefined)
EC (Paracentrotus lividus [1]): >4 µM | EC (Paracentrotus lividus [2]): >4 µM | EC (Paracentrotus lividus [3]): >4 µM | solubility [7]: Insoluble | inhibition of growth at 10 µM [8]: 16.5%

O=C1CC(c2ccc(F)cc2)c2snc(-c3ccc(F)cc3)c2N1 (centres undefined)
EC (Paracentrotus lividus [1]): >4 µM | EC (Paracentrotus lividus [2]): 1 µM | EC (Paracentrotus lividus [3]): 4 µM | solubility [7]: Insoluble | inhibition of growth at 10 µM [8]: 4.2%

COc1cccc(C2CC(=O)Nc3c(-c4ccc(F)cc4)nsc32)c1 (centres undefined)
Activity (Paracentrotus lividus [6]): Active | EC (Paracentrotus lividus [1]): >4 µM | EC (Paracentrotus lividus [2]): 1 µM | EC (Paracentrotus lividus [3]): 4 µM | inhibition of growth at 10 µM [8]: 15.1%

COc1ccc(-c2nsc3c2NC(=O)CC3c2ccsc2)cc1 (centres undefined)
IC50 [23]: 0.187 µM | Activity (NCI-H1975): Active | Activity index [24]: 11.3 | IC50 [9]: 0.117 µM | Activity [25]: Active | EC (Paracentrotus lividus [1]): 0.1 µM | IC50 [10]: 0.0235 µM | IC50 [26]: 0.355 µM | IC50 [11]: 0.309 µM | IC50 [27]: 0.229 µM | IC50 [28]: 0.702 µM | Activity [29]: 30% | Activity [30]: Active | EC (Paracentrotus lividus [2]): 0.002 µM | Activity [31]: Active | IC50 [13]: 0.136 µM | Activity [32]: Active | EC (Paracentrotus lividus [3]): 0.005 µM | Activity index [33]: 6.95 | IC50 [14]: 0.254 µM | IC50 [17]: 0.0807 µM | Activity [34]: Active | Activity [35]: Active | GI50 [18]: 0.302 µM | IC50 [19]: 0.163 µM | IC50 [36]: 0.321 µM | IC50 [20]: 0.152 µM | IC50 [21]: 0.192 µM | IC50 [37]: 0.063 µM
